Bioassay records deposited in PubChem by Sanford-Burnham Center for Chemical Genomics.
A selection follows.
Apaf1 activ = activators of human Apaf-1 apoptosome; activity change, negative = activation, % at 20 µM; Apaf-1 apoptosome caspase-3 activation, DEVD-Rh110 fluorescence; stronger effect = lower value; AID 489031; 0.31% of 330,000 active; O14727;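 active = activity change at or below -40% at 20 µM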
Target sequence (O14727 whole entry, looked up): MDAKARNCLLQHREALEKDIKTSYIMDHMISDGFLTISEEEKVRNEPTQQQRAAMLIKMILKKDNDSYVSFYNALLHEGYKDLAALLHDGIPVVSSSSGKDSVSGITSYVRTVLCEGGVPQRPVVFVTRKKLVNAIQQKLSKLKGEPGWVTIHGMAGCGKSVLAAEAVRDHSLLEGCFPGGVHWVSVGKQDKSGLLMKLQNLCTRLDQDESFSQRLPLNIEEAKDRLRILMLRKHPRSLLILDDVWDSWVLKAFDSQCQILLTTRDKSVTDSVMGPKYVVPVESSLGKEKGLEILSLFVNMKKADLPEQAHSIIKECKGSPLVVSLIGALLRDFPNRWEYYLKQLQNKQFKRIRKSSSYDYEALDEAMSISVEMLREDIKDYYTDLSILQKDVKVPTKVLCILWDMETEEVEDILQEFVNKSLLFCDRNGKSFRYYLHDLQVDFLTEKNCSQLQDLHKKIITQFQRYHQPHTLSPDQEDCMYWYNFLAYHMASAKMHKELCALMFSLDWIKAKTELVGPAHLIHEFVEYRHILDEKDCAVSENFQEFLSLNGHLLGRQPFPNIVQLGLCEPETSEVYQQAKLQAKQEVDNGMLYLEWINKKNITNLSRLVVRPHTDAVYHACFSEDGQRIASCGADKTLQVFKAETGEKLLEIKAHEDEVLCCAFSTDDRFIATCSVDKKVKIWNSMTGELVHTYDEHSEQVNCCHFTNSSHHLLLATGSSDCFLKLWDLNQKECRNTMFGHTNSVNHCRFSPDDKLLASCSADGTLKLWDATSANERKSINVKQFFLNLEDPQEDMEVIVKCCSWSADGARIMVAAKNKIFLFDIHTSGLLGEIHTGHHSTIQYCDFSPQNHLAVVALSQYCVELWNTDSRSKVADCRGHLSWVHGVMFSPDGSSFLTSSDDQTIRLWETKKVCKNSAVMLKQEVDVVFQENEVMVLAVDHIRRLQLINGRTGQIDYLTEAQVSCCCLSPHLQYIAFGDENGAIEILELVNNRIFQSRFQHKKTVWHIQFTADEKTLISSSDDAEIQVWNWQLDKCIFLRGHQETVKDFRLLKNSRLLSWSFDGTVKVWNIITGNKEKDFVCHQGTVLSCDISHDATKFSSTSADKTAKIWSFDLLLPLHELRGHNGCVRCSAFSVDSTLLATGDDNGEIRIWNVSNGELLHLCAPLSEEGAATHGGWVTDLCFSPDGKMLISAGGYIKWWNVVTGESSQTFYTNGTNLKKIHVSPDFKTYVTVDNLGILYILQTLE
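Material: biochemical Apaf-1 apoptosome reconstitution; Medium: 20 mM HEPES buffer, pH 7.5, containing CHAPS and BSA; Reagent: dATP, cytochrome c, and (Z-DEVD)2-Rh110 caspase-3 substrate; Times: 30 min preincubation, 50 min reaction, room temperature; Signal: Rh110 fluorescence, excitation 480 nm, emission 540 nm; Measure: Caspase-3 activity via Apaf-1.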
Rh110 interf act = Rh110 signal interference in Apaf-1 activator counter-screen | Rh110 fluorescence interference, quenched caspase reaction, Ex480/Em540 | 980 tested, under 10 active | fluorescence interference (activity change), % at 20 µM, hits read low | shares compounds with Apaf1 activ | AID 504616;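 active = mean activity change at or below -40% when tested at 20 µM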
Apaf-1 act conf = Apaf-1 (human) activation, single-dose confirmed. 5% of 980 active. activity change, negative = activation, % at 20 µM. shares compounds with Apaf1 activ. AID 504617. reconstituted apoptosome caspase-3 activity, DEVD-Rh110 fluorescence; stronger effect = lower value;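 active = mean activity change at or below -40%, meaning activation of 40% or more, at 20 µM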
A number is an active result; – = inactive; · = no result shown.

SMILES | Apaf1 activ | Rh110 interf act | Apaf-1 act conf
CCOC(=O)C1=C(COC(=O)c2ccc([N+](=O)[O-])s2)NC(=O)NC1C (stereo unspecified) | – | · | ·
CCOC(=O)c1c(C)c(C(=O)NCC2CCCO2)c(C)n1C (stereo unspecified) | -58.6 | – | –
CCOCCCNc1nc2nc3ccc(C)cn3c(=O)c2cc1C(=O)NCC1CCCO1 (stereo unspecified) | -69.0 | – | –
Nc1ccc2nc(-c3ccccc3)c(-c3ccccc3)nc2c1 | – | · | ·
O=C(COC(=O)/C=C/c1ccc(OC(F)F)cc1)NC1CCCCCC1 | -64.2 | – | –
CC(C)(C)c1cc(CCC(=O)Nc2ccncc2)cc(C(C)(C)C)c1O | -450.4 | – | –
C#CCOCCOCCOCCNc1nc(N2CCN(C(=O)CCCCCCCCCCNC(=O)Cn3cc(CCCCCN)nn3)CC2)nc(N2CCN(C(=O)CCCCCCCCCCNC(=O)Cn3cc(C[C@@H](C)O)nn3)CC2)n1 | – | · | ·
O=C(CN1CCN(Cc2ccccc2)CC1)Nc1cccc(S(=O)(=O)N2CCCCCC2)c1 | -174 | – | –
Cc1nn(-c2ccccc2)c(N2CCCC2)c1/C=C1\N=C(c2ccc(OC(C)C)cc2)OC1=O | – | · | ·
CC(=O)N1CCC(=O)Nc2ccc([N+](=O)[O-])cc21 | -64.4 | – | –
Cc1ccc(NC(=O)CSc2nc3ccccc3c(=O)n2CCCN2CCCCC2)cc1C | – | · | ·
CCN1/C(=C/c2ccc3ccccc3[n+]2CC)C=Cc2ccccc21 | – | · | ·
O=[N+]([O-])c1cc2c(cc1C=Nc1ccccc1)OCO2 | – | · | ·
CCOc1ccc(NC(=O)CN(C)C(=O)c2ccc(COc3ccccc3)cc2)cc1OCC | – | · | ·
c1ccc(CNc2nc(NCc3ccccc3)c3ccccc3n2)cc1 | – | · | ·
O=C(C[n+]1cccc(C(=O)N/N=C/c2ccc(Br)cc2)c1)c1ccccc1 | – | · | ·
C=CCNc1oc(-c2ccc(OCC)cc2)nc1C#N | -52 | – | –
O=S(=O)(c1ccc(F)cc1)N1CCN(S(=O)(=O)c2ccc3c(c2)OCCO3)CC1 | -217.4 | – | –
CN(C)CCCN1c2ccccc2Sc2ccc(C(F)(F)F)cc21 | – | · | ·
Cc1cnc(NC(=O)CSc2ncc(-c3ccccc3)n2Cc2ccco2)s1 | – | · | ·
CCC(Cc1ccccc1)NC(=O)CCn1cccc1 (stereo unspecified) | -220 | – | –
COC(=O)c1ccccc1N/C=C1\CCc2c(c(C)nn2-c2ccccn2)C1=O | – | · | ·
CC(C)NC1=C(Cl)C(=O)c2ccccc2C1=O | – | · | ·
COc1cc(OC)cc(C(=O)NCC(=O)OCC(=O)c2ccc3c(c2)-c2ccccc2C3)c1 | -64.9 | – | –
COc1ccc(S(=O)(=O)N2CCCCCC2)cc1C(=O)NCCc1ccccc1 | – | · | ·
SMILES | Apaf1 activ | Rh110 interf act | Apaf-1 act conf
COCCCOc1cc(NCc2ccccc2)c2ncn(C(C)C)c2c1 | – | · | ·
Cc1c(O)cccc1C(=O)N[C@@H](CSc1ccccc1)[C@H](O)CN1C[C@H]2CCCC[C@H]2C[C@H]1C(=O)NC(C)(C)C | – | · | ·
COc1cccc(NC(=O)C2CCCO2)c1 (stereo unspecified) | -114 | – | –
Fc1ccc(C2=NOC(c3nnc(-c4ccccc4)o3)C2)cc1 (stereo unspecified) | -460.5 | – | –
Cc1noc(C)c1NC(=O)N(C)C[C@H]1Oc2ccc(NC(=O)CCN3CCOCC3)cc2C(=O)N([C@H](C)CO)C[C@@H]1C | -45.7 | – | –
Cc1ccc(C)c(NC(=S)NCCN(C2CCCCC2)C2CCCC2)c1 | -73.1 | – | –
Cn1c(C(=O)N2CCN(c3nc4ccccc4s3)CC2)cc2sccc21 | – | · | ·
C=CCn1c(N)c(C(=O)OC(C)(C)C)c2nc3ccccc3nc21 | – | · | ·
Cc1ccc(-n2c(SCC(=O)Nc3cc(C)on3)nc3c([nH]c4ccccc43)c2=O)cc1 | – | · | ·
COc1ccc2c3c(cccc13)N(C)N=C2C | – | · | ·
CCN(CC)CCOC(=O)c1ccc(N/C=C(/C#N)c2nc(-c3ccc(OC)c(OC)c3)cs2)cc1 | – | · | ·
CSc1ncccc1C(=O)NCCc1ccc(Cl)cc1 | -99 | – | –
CCCn1nc(C(=O)Nc2ccc(-n3cnnn3)cc2)c2ccccc2c1=O | – | · | ·
Cc1ccc(C(=O)NC2CCN(C(=O)Nc3ccccc3)CC2)cc1 | -49.7 | – | –
Cc1ccc2c(c1)c1cccc3c1n2CCN3CCC(N)=O | – | · | ·
Cn1c(SCC(=O)Nc2ccc3nc(SCC(=O)N4CCCC4)sc3c2)nnc1-c1ccccc1 | – | · | ·
COc1ccc(OCC(=O)N/N=C(\C)c2cccs2)cc1 | -80.6 | – | –
CC(C)N=c1cc2n(-c3ccc(Cl)cc3)c3ccccc3nc-2cc1Nc1ccc(Cl)cc1 | – | · | ·
CCCCCCCc1ccc(C2NC(=S)NC3=C2C(=O)c2ccccc23)cc1 (stereo unspecified) | – | · | ·
O=C(Cn1nc(-c2ccccc2Cl)ccc1=O)Nc1ccccc1-c1ccccc1 | – | · | ·
C#CCOCCOCCOCCNc1nc(N2CCN(C(=O)[C@H](CCCCN)n3cc([C@@H](N)C(C)CC)nn3)CC2)nc(N2CCN(C(=O)[C@H](Cc3cc4ccccc4[nH]3)n3cc([C@@H](N)C(C)CC)nn3)CC2)n1 (stereo partly specified) | – | · | ·
O=C(O)c1cc(O)c2c(c1)[C@@H]([C@H]1c3cc(C(=O)O)cc(O)c3C(=O)c3c(O[C@@H]4O[C@H](CO)[C@@H](O)[C@H](O)[C@H]4O)cccc31)c1cccc(O[C@@H]3O[C@H](CO)[C@@H](O)[C@H](O)[C@H]3O)c1C2=O | – | · | ·
Cc1ccc(C)c2[nH]c(=O)c(C(c3nnnn3Cc3ccco3)N3CCc4ccccc4C3)cc12 (stereo unspecified) | – | · | ·
COc1ccc(OCc2cc(C(=O)N3CCC(OC)CC3)no2)c2ccccc12 | – | · | ·
CCc1nc2ccc(C(=O)N3CCN(c4ccccc4)CC3)cc2nc1CC | -505 | – | –
Cc1cc(OCc2nn[nH]n2)c2c(C)c(Cc3ccccc3)c(=O)oc2c1 | -45.1 | – | –
CC1CC(=O)c2c(cc3c(-c4c(O)cc(O)c5c(O)c6c(cc45)OC(C)CC6=O)c(O)cc(O)c3c2O)O1 (stereo unspecified) | – | · | ·
CC(=O)Nc1ccc(NC(=O)CC2Nc3cccc4cccc(c34)NC2=O)cc1 (stereo unspecified) | – | · | ·
